ABCB6 inh MLPCN – inhibitors of human ABC transporter ABCB6. K562-ABCB6 porphyrin accumulation, flow cytometry, 1 h; hits give low values. Q9NP58. fluorescence ratio to DMSO, % at 10 µM. 0.19% of 360,000 active;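 active means fluorescence ratio to DMSO below 75%, the collection mean minus 3 SD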;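 further: signal is porphyrin accumulated inside mitochondria; 100% equals median channel fluorescence of DMSO control wells; lower ratio means ABCB6 inhibition with less porphyrin fluorescence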
MC4R antag cAMP – blocks human MC4R cAMP signaling; AID 540295; 0.48% of 360,000 active; P32245; MC4R-expressing cells, MTII-stimulated cAMP, LANCE TR-FRET; inhibition, % at 6.5 µM;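 active means inhibition above its plate's cutoff, the mean of tested wells on that plate plus 3 SD, cut at about 29% in these data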;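 further: 0% = Melanotan II alone and 100% = Melanotan II plus saturating MCL0020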
Target sequence (P32245 whole entry, looked up): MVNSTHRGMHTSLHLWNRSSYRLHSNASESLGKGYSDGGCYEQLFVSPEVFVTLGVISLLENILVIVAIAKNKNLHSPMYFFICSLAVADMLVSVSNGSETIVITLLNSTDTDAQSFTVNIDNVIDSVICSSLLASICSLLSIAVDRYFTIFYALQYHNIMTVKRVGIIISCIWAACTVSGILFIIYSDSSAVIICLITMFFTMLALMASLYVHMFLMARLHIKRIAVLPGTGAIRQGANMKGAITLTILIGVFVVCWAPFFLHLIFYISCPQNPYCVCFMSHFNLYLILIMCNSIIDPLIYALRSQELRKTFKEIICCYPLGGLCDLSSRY
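Assay system: U2OS-MC4R stable cell line; Also added: Melanotan II; Technique: Eu-cAMP/anti-cAMP TR-FRET, emission 671 nm; Times: 30-min compound, 1-h challenge, 1-h detection, room temperature.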
Tb MetRS inh – Trypanosoma brucei MetRS inhibition. purified T. brucei MetRS, ATP depletion, Kinase-Glo luminescence. inhibition, % at 11.9 µM. 0.4% of 360,000 active;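 active means inhibition above a per-plate cutoff of the control wells' mean inhibition plus 3 SD, cut at about 5.5% in these data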;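 further: 0% = DMSO wells median and 100% = median of wells with control inhibitor compound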
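technique = Kinase-Glo luminescence, ATP depletion format | system = purified MetRS (methionyl-tRNA synthetase) enzyme from Trypanosoma brucei | timing = 15 min preincubation, 2 h reaction, all 25 °C | evaluation = percent inhibition versus plate control medians | dosing = single dose, 11.9 µM final nominal, 0.9% final DMSO | also added = substrates ATP, L-methionine and bulk Escherichia coli tRNA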
Granule exo inh – lytic granule exocytosis inhibition. TALL-104 LAMP-1 surface exposure, flow cytometry; cells stimulated with thapsigargin and PMA. inhibition, % at 10 µM. 0.66% of 360,000 active. AID 651702;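 active means inhibition above about 55%, limit read from the data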
iPSC survival up – increases survival of single human iPS cells. AID 602274. survival enhancement, % at 20 µM. hiPSC single-cell survival, ATPlite luminescence; 100% = ROCK inhibitor wells, 0% = DMSO. 0.044% of 360,000 active; in the data active means survival enhancement above about 18%;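 further: cells exposed to compounds for 16 hours before the ATP read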
MC4R barr agon – activates human MC4R beta-arrestin recruitment; P32245; U2OS MC4R beta-arrestin complementation, luminescence; percent of melanotan II response, DMSO zero; activation, % at 8.9 µM; 0.98% of 360,000 active; AID 540308;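 active means activation above a per-plate cutoff, the mean activation of sample wells on that plate plus 3 SD, cut at about 8% in these data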
Tb MetRS conf – confirmation of Trypanosoma brucei MetRS inhibitors; shares compounds with Tb MetRS inh; T. brucei MetRS enzyme, luminescence (ATP depletion); inhibition, % at 11.9 µM; 93% of 1,400 active; in the data active means inhibition above about 7%
Jurkat tox – kills Jurkat cells in T. brucei MetRS counterscreen; shares compounds with Tb MetRS inh; Jurkat cells viability, ATP luminescence; inhibition, % at 8.3 µM; 12% of 1,400 active; AID 624413; in the data active means inhibition above about 15%;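 further: 0% = vehicle and 100% = reference inhibitor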
Tb MetRS inh FP – orthogonal test for Trypanosoma brucei MetRS inhibitors. shares compounds with Tb MetRS inh. purified T. brucei MetRS, fluorescence polarization. inhibition, % at 11.9 µM. 44% of 1,400 active; in the data active means inhibition above about 17%;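 further: 0% = vehicle wells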
Starred values were filed as active, the others as inactive; . = not tested or not shown. This is a sample that favours compounds with a hit; in the whole collection about 2.6% have one here.

SMILES	ABCB6 inh MLPCN	MC4R antag cAMP	Tb MetRS inh	Granule exo inh	iPSC survival up	MC4R barr agon	Tb MetRS conf	Jurkat tox	Tb MetRS inh FP
CC(C)(C)[C@H]1C=C(C(=O)NCc2nc3ccccc3[nH]2)O[C@@H](OCCCCO)C1	99	6	57*	-1	-1	0	97*	-6	61*
Nc1ccc2nc(CCCCc3nc4ccccc4[nH]3)[nH]c2c1	100	2	9.3*	2	0	0	14*	3	5
CC(C)Cn1c(=O)c2c(nc3n2CCCN3CCc2ccccc2)n(C)c1=O	85	4	-2	-1	0	3	.	.	.
Cc1cccc(NS(=O)(=O)c2ccc3nc(-c4ccccc4)[nH]c3c2)c1C	96	-1	27*	1	1	9.0*	40*	3	30*
CC(=O)Oc1ccc2c(=O)c(/C=N/c3cc(=O)[nH]c(=S)[nH]3)coc2c1	106	-20	8.0*	4	0	0	13*	3	3
c1ccc2cc(OCc3nc4ccccc4[nH]3)ccc2c1	98	17	6.0*	3	-3	-3	6.8*	4	9
O=c1c(Cc2ccc(F)cc2)c(O)ccn1CCc1ccccn1	108	7	0	-2	1	-1	.	.	.
O=[N+]([O-])c1ccccc1N/N=C/c1c[nH]c2ccccc12	84	0	-1	-2	-2	3	.	.	.
C=CCNC(=S)NNC(=O)Cn1c(-c2ccccc2)cc(=O)n2ncnc12	96	7	10*	2	-1	0	17*	11	12
CC(NC(=O)COc1ccccc1F)C1CC2CCC1C2 (centres undefined)	93	9	0	0	-1	0	.	.	.
N#Cc1nc(-c2ccc(Cl)cc2)oc1NCc1ccco1	94	3	0	-2	-4	0	.	.	.
Cc1cc(C)n(CCC(=O)N/N=C/c2c(O)ccc3ccccc23)n1	89	-1	6.5*	3	0	1	14*	87*	11
O=C(CN1CCN(CCC(=O)Nc2ccccc2F)CC1)Nc1ccc(Cl)cc1	98	1	6.4*	6	0	3	-1	9	3
CCOc1ccc(OCCSc2nc(C)cc(=O)[nH]2)cc1	99	3	0	0	-1	-1	.	.	.
C[C@H]1C=C(C(=O)NCc2nc3ccccc3[nH]2)O[C@@H](OCCCCO)C1	95	-7	14*	2	4	-1	54*	0	27*
O=C(CSc1nc2nn(-c3ccccc3)c(=O)c-2c2n1CCCCC2)NCCc1ccccc1	101	3	-1	2	-1	-2	.	.	.
CCN(CC)S(=O)(=O)c1ccc(N2CCOCC2)c(NCC(=O)Nc2ccc(F)cc2)c1	104	-7	22*	2	0	3	33*	1	15
Cc1ccc2[nH]c(=O)c(CN(CC3CCCO3)C(=S)NCc3ccco3)cc2c1 (centres undefined)	115	6	12*	2	-1	-2	23*	3	12
Cc1cccc(C(=O)NCCC(=O)NCc2ccccc2Cl)c1	101	12	0	1	0	1	.	.	.
CSCC[C@H](NC(=O)COc1ccc(Cl)cc1Cl)c1nc2ccccc2[nH]1	96	12	12*	0	0	5	24*	5	11
Fc1ccc(F)c(CNc2ncnc3cc(Cl)ccc23)c1	97	0	7.3*	-1	0	-2	21*	14	10
O=C(CSc1nc(-c2cccs2)cc(C(F)(F)F)n1)Nc1cc(OCC(F)(F)C(F)F)cc([N+](=O)[O-])c1	97	14	0	5	-2	0	.	.	.
Cc1ccc(CNC(=O)C2CCN(S(=O)(=O)N3CCCC3)CC2)cc1	98	-1	0	0	0	-2	.	.	.
COc1ccc(NC(=O)c2cccc3c(-c4cnn(C)c4)coc23)cc1	100	3	0	-5	-1	-1	.	.	.
Cc1ccc(NC(=O)c2ccc(Cl)cc2[N+](=O)[O-])nc1	101	-17	0	0	0	-3	.	.	.
SMILES	ABCB6 inh MLPCN	MC4R antag cAMP	Tb MetRS inh	Granule exo inh	iPSC survival up	MC4R barr agon	Tb MetRS conf	Jurkat tox	Tb MetRS inh FP
CCS(=O)(=O)N1CCN(Cc2c[nH]c3ccccc23)CC1	96	12	1	0	0	-2	.	.	.
Cc1ccc(C(C)C)c(OCC(=O)Nc2sc3c(c2C#N)CC(C)(C)NC3(C)C)c1	97	1	0	29	0	4	.	.	.
Cc1ccc(NC(=O)Cn2nnc(C(=O)NCc3ccc4c(c3)OCO4)c2N)cc1	98	-1	-1	-2	0	2	.	.	.
O=C(N/C(=C\c1cccnc1)c1nc2ccccc2[nH]1)c1cccc(Br)c1	101	0	66*	-1	1	1	80*	-3	57*
Nc1nc2cc3ccccc3cc2[nH]c1=O	95	28	6.3*	-8	1	1	5.8*	3	0
O=C(CSc1nc2ccccc2[nH]1)Nc1nc(-c2ccc(Br)cc2)cs1	99	3	20*	22	-1	6	36*	9	71*
Cc1ccc2nc(SCC(=O)NC3CCS(=O)(=O)C3)[nH]c2c1 (centres undefined)	96	-1	9.7*	0	0	-2	37*	-9	14
C=C(C)CCC(C)N1CCC(n2nccc2NC(=O)CCOc2ccccc2)CC1 (centres undefined)	105	4	0	0	0	-2	.	.	.
CCOC(=O)c1oc2ccccc2c1COC(=O)CNC(=O)c1ccc(C)cc1	93	0	0	-2	-1	1	.	.	.
NS(=O)(=O)c1cccc(NC(=O)CSc2nc3ccc(Cl)cc3[nH]2)c1	95	8	8.1*	-3	0	-2	16*	-3	15
C=C(C)COc1ccc2c(C)c(CC(=O)N3C[C@H]4C[C@@H](C3)c3cccc(=O)n3C4)c(=O)oc2c1C	101	-4	0	-3	0	-1	.	.	.
O=C(CCn1cncn1)N1CCCC(N2CCN(c3cccc(C(F)(F)F)c3)CC2)C1 (centres undefined)	97	-2	0	1	3	-1	.	.	.

Source: PubChem (several laboratories)
